The nature of experiment [1]: Cytotoxicity against mouse B16F10 cells after 48 hrs by MTT assay. Conditions: B16-F10, 48 h. It counts as functional, cell-based. The procedure, abridged: (§1)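 Cells seeded in 96-well plates, exposed to compounds at various concentrations for 48 h at 37°C, 5% CO2. MTT (0.5 mg/mL) then added for 4 h, supernatant removed, formazan dissolved in DMSO, absorbance read at 570 nm. Percent inhibition of proliferation calculated per concentration; IC50 derived from dose-dependent response.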
On the technique in general: Tetrazolium assays rely on reduction of a dye to a coloured formazan, in cell work by metabolically active cells.

The subject of a further experiment is HepG2. Description: Cytotoxicity against human HepG2 cells after 48 hrs by MTT assay. It counts as functional, cell-based. Conditions: HepG2, 48 h. The procedure, abridged:
as §1

The structures appear in SMILES notation. A value given as a limit tells only on which side of the number the result lay.

By IC50 is commonly meant the concentration at which inhibition is half-maximal. The low end stands for inhibition by little substance, the high end for a need for much substance. `C[C@@]12CC[C@@H]3[C@@](CC[C@H]4[C@@]3(C)CCC[C@@]4(C)C(=O)NCC(=O)OCCOc3no[n+]([O-])c3S(=O)(=O)c3ccccc3)(CC(=O)O1)C2` displayed an IC50 in experiment [1] of 3.52 µM.

Turning to `C[C@@]12CC[C@@H]3[C@@](CC[C@H]4[C@@]3(C)CCC[C@@]4(C)C(=O)NCC(=O)OCCOc3no[n+]([O-])c3S(=O)(=O)c3ccccc3)(CC1=O)C2`, the half-maximal inhibitory concentration (IC50) is > 50 µM in the experiment with HepG2 and 2.76 µM in experiment [1].

In experiment [1], `C[C@@]12CC[C@@H]3[C@@](CC[C@H]4[C@@]3(C)CCC[C@@]4(C)C(=O)NCC(=O)OCCCOc3no[n+]([O-])c3S(=O)(=O)c3ccccc3)(CC1=O)C2` had an IC50 of 8.06 µM. As for `C[C@@]12CC[C@@H]3[C@@](CC[C@H]4[C@@]3(C)CCC[C@@]4(C)C(=O)NCC(=O)OCC#CCOc3no[n+]([O-])c3S(=O)(=O)c3ccccc3)(CC1=O)C2`, the IC50 in the experiment on HepG2 was 4.24 µM; in experiment [1] it was 0.25 µM.

Take `C[C@@]12CC[C@@H]3[C@@](CC[C@H]4[C@@]3(C)CCC[C@@]4(C)C(=O)NCC(=O)OCCCOc3no[n+]([O-])c3S(=O)(=O)c3ccccc3)(CC(=O)O1)C2`: 2.05 µM corresponded to half-maximal inhibition in experiment [1] (IC50). In other words, the single-digit micromolar range. Consider `C[C@]12CC[C@@H]3[C@](CC[C@H]4[C@@]3(C)CCC[C@@]4(C)C(=O)NCC(=O)OCCCCOc3no[n+]([O-])c3S(=O)(=O)c3ccccc3)(C1)C(C=O)O2` (some centres not stated), for which the IC50 in experiment [1] came to 5.21 µM. As for `C=C1C(=O)[C@@]2(C)CC[C@@H]3[C@]1(CC[C@H]1[C@@]3(C)CCC[C@@]1(C)C(=O)NCC(=O)OCCOc1no[n+]([O-])c1S(=O)(=O)c1ccccc1)C2`, the IC50 with HepG2 came out at 7.13 µM; in experiment [1] it was 1.01 µM. Regarding `C=C1C(=O)[C@@]2(C)CC[C@@H]3[C@]1(CC[C@H]1[C@@]3(C)CCC[C@@]1(C)C(=O)NCC(=O)OCCCOc1no[n+]([O-])c1S(=O)(=O)c1ccccc1)C2`, the IC50 in the experiment with HepG2 was found to be 38.6 µM; in experiment [1] it was 0.016 µM.

On to `C=C[C@]12CC[C@H]3[C@@](C)(CCC[C@@]3(C)C(=O)O)[C@@H]1CC[C@](C)(COC(=O)CCC(=O)OCCOc1no[n+]([O-])c1S(=O)(=O)c1ccccc1)C2`, for which the results for the IC50 (in the experiment with HepG2; in experiment [1]) were 6.44 µM and 1.98 µM, respectively. As for `C=C[C@]12CC[C@H]3[C@@](C)(CCC[C@@]3(C)C(=O)O)[C@@H]1CC[C@](C)(COC(=O)CCC(=O)OCCCOc1no[n+]([O-])c1S(=O)(=O)c1ccccc1)C2`, in experiment [1], the IC50 was > 50 µM.

In the case of `C=C[C@]12CC[C@H]3[C@@](C)(CCC[C@@]3(C)C(=O)O)[C@@H]1CC[C@](C)(COC(=O)CCC(=O)OCC#CCOc1no[n+]([O-])c1S(=O)(=O)c1ccccc1)C2`, the IC50 in the experiment on HepG2 turned out to be 7.54 µM; in experiment [1], 3.84 µM. `COC(=O)[C@]1(C)CCC[C@@]2(C)[C@@H]3CC[C@@]4(C)C[C@]3(CC[C@@H]21)C/C4=N\OC(=O)CCC(=O)OCCOc1no[n+]([O-])c1S(=O)(=O)c1ccccc1` yielded an IC50 in the experiment with HepG2 of 30.2 µM.

`COC(=O)[C@]1(C)CCC[C@@]2(C)[C@@H]3CC[C@@]4(C)C[C@]3(CC[C@@H]21)C/C4=N\OC(=O)CCC(=O)OCCCOc1no[n+]([O-])c1S(=O)(=O)c1ccccc1`: in the experiment on HepG2, 33.4 µM corresponded to half-maximal inhibition (IC50). Consider `COC(=O)[C@]1(C)CCC[C@@]2(C)[C@@H]3CC[C@@]4(C)C[C@]3(CC[C@@H]21)C/C4=N\OC(=O)CCC(=O)OCCCCOc1no[n+]([O-])c1S(=O)(=O)c1ccccc1`, for which the IC50 with HepG2 stood at 5.16 µM. Consider `COC(=O)[C@]1(C)CCC[C@@]2(C)[C@@H]3CC[C@@]4(C)C[C@]3(CC[C@@H]21)C/C4=N\OC(=O)CCC(=O)OCCOCCOc1no[n+]([O-])c1S(=O)(=O)c1ccccc1`, for which the values for the IC50 (in the experiment on HepG2; in experiment [1]) were 2.75 µM and 2.12 µM, respectively. `COC(=O)[C@]12CCC(C)(C)C[C@H]1[C@H]1C(=O)C=C3[C@@]4(C)C=C(C#N)C(=O)C(C)(C)[C@@H]4CC[C@@]3(C)[C@]1(C)CC2` [BARDOXOLONE METHYL]: the IC50 in the experiment on HepG2 was 4.99 µM; in experiment [1], 5.85 µM. As to `CC[C@@]1(O)C(=O)OCc2c1cc1n(c2=O)Cc2cc3ccccc3nc2-1` [CAMPTOTHECIN], the midpoint of inhibition in experiment [1], the IC50, lay at 2.78 µM. Turning to `C[C@@]12CC[C@@H]3[C@@](CC[C@H]4[C@@]3(C)CCC[C@@]4(C)C(=O)O)(CC1=O)C2` [ISOSTEVIOL], the IC50 (with HepG2; in experiment [1]) was > 100 µM each time.

The values are drawn from ChEMBL document CHEMBL3259691, “Synthesis and cytotoxic activity of nitric oxide-releasing isosteviol derivatives” (Bioorg Med Chem Lett, 2014).
